One block for each molecule: values may come before it.
Assays:
Cytochrome P450 3A4 [1] = target: T1, Cytochrome P450 3A4 (Homo sapiens, UniProt P08684); test: Drug metabolism of the compound assessed as CYP3A4 (unknown origin)-mediated 1-sec-butyl-4-(4-(4-(4-(3-hydroxy-2-oxopropoxy)phenyl)piperazin-1-yl)phenyl)-1H-1,2,4-triazol-5(4H)-one by LC/MS/MS analysis; type: ADME
Cytochrome P450 3A4 [2] = target: T1, Cytochrome P450 3A4; test: Drug metabolism of the compound assessed as CYP3A4 (unknown origin)-mediated 3-(4-(4-(4-(1-sec-butyl-5-oxo-1H-1,2,4-triazol-4(5H)-yl)phenyl)piperazin-1-yl)phenoxy)-2-hydroxypropanal by LC/MS/MS analysis; type: ADME
Cytochrome P450 3A4 [3] = target: T1, Cytochrome P450 3A4; test: Drug metabolism of the compound assessed as CYP3A4 (unknown origin)-mediated 1-(2,4-dichlorophenyl)-2-(1H-1,2,4-triazol-1-yl)ethanone formation by LC/MS/MS analysis; type: ADME
Summary of the method: (§1)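 kcat for M2 formation: trans isomers at 500 nM with CYP3A4 Supersomes (1 pmol) in KPi buffer. 5-min preincubation at 37°C, then NADPH (1 mM final) and 1-min reaction. M2 by LC-MS/MS, m/z 256.0>158.8, ITZ-d5 internal standard, standard curve 0.039–30 nM. kcat = product/time/pmol CYP3A4.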

Cytochrome P450 3A4 [4] = target: T1, Cytochrome P450 3A4; test: Drug metabolism of the compound assessed as purified CYP3A4 (unknown origin)-mediated 1-sec-butyl-4-(4-(4-(4-(3-hydroxy-2-oxopropoxy)phenyl)piperazin-1-yl)phenyl)-1H-1,2,4-triazol-5(4H)-one by LC/MS/MS analysis in presence of NADPH; type: ADME
Cytochrome P450 3A4 [5] = target: T1, Cytochrome P450 3A4; test: Drug metabolism of the compound assessed as CYP3A4 (unknown origin) coexpressing P450 reductase and cytochrome-b5-mediated 1-(2,4-dichlorophenyl)-2-(1H-1,2,4-triazol-1-yl)ethanone formation at 500 nM after 5 mins by LC/MS analysis in presence of NADPH; type: ADME; details: 0.5 µM
Cytochrome P450 3A4 [6] = target: T1, Cytochrome P450 3A4; test: Drug metabolism of the compound assessed as reconstituted CYP3A4 (unknown origin)-mediated 1-(2,4-dichlorophenyl)-2-(1H-1,2,4-triazol-1-yl)ethanone formation at 500 nM after 5 mins by LC/MS analysis in presence of NADPH; type: ADME; details: 0.5 µM
Cytochrome P450 3A4 [7] = target: T1, Cytochrome P450 3A4; test: Drug metabolism of the compound assessed as CYP3A4 (unknown origin) coexpressing P450 reductase and cytochrome-b5-mediated 1-sec-butyl-4-(4-(4-(4-(3-hydroxy-2-oxopropoxy)phenyl)piperazin-1-yl)phenyl)-1H-1,2,4-triazol-5(4H)-one after 5 mins by LC/MS/MS analysis in presence of NADPH; type: ADME
Cytochrome P450 3A4 [8] = target: T1, Cytochrome P450 3A4; test: Drug metabolism of the compound assessed as purified CYP3A4 (unknown origin)-mediated 3-(4-(4-(4-(1-sec-butyl-5-oxo-1H-1,2,4-triazol-4(5H)-yl)phenyl)piperazin-1-yl)phenoxy)-2-hydroxypropanal by LC/MS/MS analysis in presence of NADPH; type: ADME
Cytochrome P450 3A4 [9] = target: T1, Cytochrome P450 3A4; test: Drug metabolism of the compound assessed as CYP3A4 (unknown origin) coexpressing P450 reductase and cytochrome-b5-mediated 3-(4-(4-(4-(1-sec-butyl-5-oxo-1H-1,2,4-triazol-4(5H)-yl)phenyl)piperazin-1-yl)phenoxy)-2-hydroxypropanal after 5 mins by LC/MS/MS analysis in presence of NADPH; type: ADME
Cytochrome P450 3A4 [10] = target: T1, Cytochrome P450 3A4; test: Drug metabolism of the compound assessed as CYP3A4 (unknown origin) coexpressing P450 reductase and cytochrome-b5-mediated 1-sec-butyl-4-(4-(4-(4-(2,3-dihydroxypropoxy)phenyl)piperazin-1-yl)phenyl)-1H-1,2,4-triazol-5(4H)-one formation after 3 mins by LC/MS/MS analysis; type: ADME; details: 0.05 h
Cytochrome P450 3A4 [11] = target: T1, Cytochrome P450 3A4; test: Drug level of the compound assessed as CYP3A4 (unknown origin)-mediated metabolite formation treated with 3'-OH-ITZ by LC/MS/MS analysis; type: ADME
Summary of the method: (§2)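 Substrate incubated with CYP3A4 Supersomes (100 pmol) in KPi buffer at 37°C for 1 h, with and without NADPH, plus a no-enzyme control. Products by LC/Q-TOF MS, positive ESI, m/z 100–1500, cone 35 V, low-energy (6 eV) and ramped high-energy modes.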

Cytochrome P450 3A4 [12] = target: T1, Cytochrome P450 3A4; test: Drug level of the compound assessed as CYP3A4 (unknown origin)-mediated metabolite formation treated with keto-ITZ by LC/MS/MS analysis; type: ADME; summary of the method: as §2
[13] = Drug metabolism in human assessed as 1-(2,4-dichlorophenyl)-2-(1H-1,2,4-triazol-1-yl)ethanone level in urine at 400 mg, po measured on day 2 by MS/MS analysis; type: ADME, organism-based; details: in vivo
Summary of the method: (§3)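 Six subjects (5 male, 1 female) received itraconazole 400 mg orally. Urine collected 24 h before dosing, 0–12 and 12–24 h after, then 24–48, 72–96 and 120–144 h, with volume recorded. 5 ml urine extracted with ethyl acetate. M2 measured by MS/MS at transition m/z 256>158.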

CYP3A4 = CYP3A4 (Homo sapiens, UniProt P08684); test: Inhibition of CYP3A4 in human liver microsomes using midazolam as substrates at 15 uM after 5 mins by LC/MS analysis in presence of NADPH; type: ADME; details: probe midazolam
Chain of CYP3A4 (P08684 whole entry): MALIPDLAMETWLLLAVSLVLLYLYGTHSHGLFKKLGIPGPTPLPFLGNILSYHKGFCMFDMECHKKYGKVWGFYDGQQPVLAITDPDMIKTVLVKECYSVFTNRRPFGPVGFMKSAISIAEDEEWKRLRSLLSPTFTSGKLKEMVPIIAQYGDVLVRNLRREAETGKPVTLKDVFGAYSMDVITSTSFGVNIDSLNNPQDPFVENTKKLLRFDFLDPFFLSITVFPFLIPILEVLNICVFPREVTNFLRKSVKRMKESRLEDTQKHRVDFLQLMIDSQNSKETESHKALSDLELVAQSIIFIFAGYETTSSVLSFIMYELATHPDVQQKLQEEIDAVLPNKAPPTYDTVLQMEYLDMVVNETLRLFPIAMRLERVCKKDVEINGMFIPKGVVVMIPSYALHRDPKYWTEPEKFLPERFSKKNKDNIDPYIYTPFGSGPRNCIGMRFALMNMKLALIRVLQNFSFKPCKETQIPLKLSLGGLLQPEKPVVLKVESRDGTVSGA

Cytochrome P450 3A4 [14] = target: T1, Cytochrome P450 3A4; test: Drug level of the compound assessed as CYP3A4 (unknown origin)-mediated metabolite formation treated with cis-ITZ by LC/MS/MS analysis; type: ADME; summary of the method: as §2
Cytochrome P450 3A4 [15] = target: T1, Cytochrome P450 3A4; test: Inhibition of CYP3A4 in human liver microsomes using midazolam as substrates after 5 mins by LC/MS analysis in presence of NADPH; type: ADME
Summary of the method: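 Pooled HLM (0.025 mg/ml, CYP3A5*3/*3) with midazolam 1 μM in KPi. Inhibitor range 5–1000 nM for trans isomers. 5-min preincubation at 37°C, then NADPH 1 mM final, run for 2 min. Stopped with ethyl acetate, d4-1'-OH-MDZ added as internal standard. IC50 from fit of remaining-activity equation.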

[16] = Drug metabolism in human assessed as 1-(2,4-dichlorophenyl)-2-(1H-1,2,4-triazol-1-yl)ethanone level in urine at 400 mg, po measured on day 7 by MS/MS analysis; type: ADME, organism-based; details: in vivo; summary of the method: as §3
Cytochrome P450 3A4 [17] = target: T1, Cytochrome P450 3A4; test: Binding affinity to purified CYP3A4 (unknown origin) coexpressing P450 reductase and cytochrome-b5 by UV-Vis spectrophotometry; type: ADME; details: read-out: Ks
Cytochrome P450 3A4 [18] = target: T1, Cytochrome P450 3A4; test: Drug metabolism of the compound assessed as CYP3A4 (unknown origin) coexpressing P450 reductase and cytochrome-b5-mediated 1-(2,4-dichlorophenyl)-2-(1H-1,2,4-triazol-1-yl)ethanone formation by LC/MS/MS analysis; type: ADME; summary of the method: as §1
Cytochrome P450 3A4 [19] = target: T1, Cytochrome P450 3A4; test: Drug level of the compound assessed as CYP3A4 (unknown origin)-mediated metabolite formation treated with N-desalkyl-ITZ by LC/MS/MS analysis; type: ADME; summary of the method: as §2
Cytochrome P450 3A4 [20] = target: T1, Cytochrome P450 3A4; test: Drug metabolism of the compound assessed as CYP3A4 (unknown origin) coexpressing P450 reductase and cytochrome-b5-mediated 1-sec-butyl-4-(4-(4-(4-(2,3-dihydroxypropoxy)phenyl)piperazin-1-yl)phenyl)-1H-1,2,4-triazol-5(4H)-one formation after 1 hr by LC/MS/MS analysis; type: ADME
[21] = Drug metabolism in human assessed as 1-(2,4-dichlorophenyl)-2-(1H-1,2,4-triazol-1-yl)ethanone level in urine at 400 mg, po after 24 hrs by MS/MS analysis; type: ADME, organism-based; details: in vivo; summary of the method: as §3
[22] = Drug metabolism in human assessed as 1-(2,4-dichlorophenyl)-2-(1H-1,2,4-triazol-1-yl)ethanone level in urine at 400 mg, po measured on day 4 by MS/MS analysis; type: ADME, organism-based; details: in vivo; summary of the method: as §3
Cytochrome P450 3A4 [23] = target: T1, Cytochrome P450 3A4; test: Drug level of the compound assessed as CYP3A4 (unknown origin) coexpressing P450 reductase and cytochrome-b5-mediated metabolite formation treated with trans-ITZ by LC/MS/MS analysis; type: ADME
Cytochrome P450 3A4 [24] = target: T1, Cytochrome P450 3A4; test: Drug level of the compound assessed as CYP3A4 (unknown origin) coexpressing P450 reductase and cytochrome-b5-mediated metabolite formation treated with trans-(2S,4S,2'S)-ITZ by LC/MS/MS analysis; type: ADME
Cytochrome P450 3A4 [25] = target: T1, Cytochrome P450 3A4; test: Drug level of the compound assessed as purified CYP3A4 (unknown origin)-mediated metabolite formation treated with trans-(2S,4S,2'S)-ITZ by LC/MS/MS analysis; type: ADME

T1 sequence (P08684 whole entry): as above

Drug metabolism (Cytochrome P450 3A4 [1]): metabolite_detected | Drug metabolism (Cytochrome P450 3A4 [2]): metabolite_detected | Drug metabolism (Cytochrome P450 3A4 [3]): metabolite_detected
SMILES: CC[C@H](C)n1ncn(-c2ccc(N3CCN(c4ccc(OC[C@@H]5CO[C@@](Cn6cncn6)(c6ccc(Cl)cc6Cl)O5)cc4)CC3)cc2)c1=O

Drug metabolism (Cytochrome P450 3A4 [1]): metabolite_detected | Drug metabolism (Cytochrome P450 3A4 [2]): metabolite_detected | Drug metabolism (Cytochrome P450 3A4 [3]): metabolite_detected
SMILES: CC[C@H](C)n1ncn(-c2ccc(N3CCN(c4ccc(OC[C@H]5CO[C@](Cn6cncn6)(c6ccc(Cl)cc6Cl)O5)cc4)CC3)cc2)c1=O

Drug metabolism (Cytochrome P450 3A4 [1]): metabolite_detected | Drug metabolism (Cytochrome P450 3A4 [2]): metabolite_detected | Drug metabolism (Cytochrome P450 3A4 [3]): metabolite_detected
SMILES: CC[C@@H](C)n1ncn(-c2ccc(N3CCN(c4ccc(OC[C@H]5CO[C@](Cn6cncn6)(c6ccc(Cl)cc6Cl)O5)cc4)CC3)cc2)c1=O

Drug metabolism (Cytochrome P450 3A4 [4]): metabolite_detected | Kcat (Cytochrome P450 3A4 [5]): 0.0198 s⁻¹ | Kcat (Cytochrome P450 3A4 [6]): 0.0042 s⁻¹ | Drug metabolism (Cytochrome P450 3A4 [7]): metabolite_detected | Drug metabolism (Cytochrome P450 3A4 [8]): metabolite_detected | Drug metabolism (Cytochrome P450 3A4 [9]): metabolite_detected | Drug metabolism (Cytochrome P450 3A4 [10]): metabolite_detected
SMILES: CC[C@H](C)n1ncn(-c2ccc(N3CCN(c4ccc(OC[C@H]5CO[C@@](Cn6cncn6)(c6ccc(Cl)cc6Cl)O5)cc4)CC3)cc2)c1=O

Kcat (Cytochrome P450 3A4 [5]): 0.0183 s⁻¹ | Kcat (Cytochrome P450 3A4 [6]): 0.0041 s⁻¹
SMILES: CC[C@@H](C)n1ncn(-c2ccc(N3CCN(c4ccc(OC[C@H]5CO[C@@](Cn6cncn6)(c6ccc(Cl)cc6Cl)O5)cc4)CC3)cc2)c1=O

Kcat (Cytochrome P450 3A4 [5]): 0.0214 s⁻¹ | Kcat (Cytochrome P450 3A4 [6]): 0.0038 s⁻¹
SMILES: CC[C@H](C)n1ncn(-c2ccc(N3CCN(c4ccc(OC[C@@H]5CO[C@](Cn6cncn6)(c6ccc(Cl)cc6Cl)O5)cc4)CC3)cc2)c1=O

Kcat (Cytochrome P450 3A4 [5]): 0.0159 s⁻¹ | Kcat (Cytochrome P450 3A4 [6]): 0.0032 s⁻¹
SMILES: CC[C@@H](C)n1ncn(-c2ccc(N3CCN(c4ccc(OC[C@@H]5CO[C@](Cn6cncn6)(c6ccc(Cl)cc6Cl)O5)cc4)CC3)cc2)c1=O

Drug metabolism (Cytochrome P450 3A4 [11]): metabolite_detected | Drug metabolism (Cytochrome P450 3A4 [12]): metabolite_detected | Drug metabolism [13]: 429 ng | inhibition at 5 min, 15 µM (CYP3A4): < 50% | Drug metabolism (Cytochrome P450 3A4 [14]): metabolite_detected | IC50 (Cytochrome P450 3A4 [15]): > 15 µM | Drug metabolism [16]: 87 ng | Kd (Cytochrome P450 3A4 [17]): 12.8 µM | Drug metabolism (Cytochrome P450 3A4 [18]): metabolite_detected | Drug metabolism (Cytochrome P450 3A4 [19]): metabolite_detected | Drug metabolism (Cytochrome P450 3A4 [20]): metabolite_detected | Drug metabolism [21]: 1114 ng | Drug metabolism [22]: 319 ng | Drug metabolism (Cytochrome P450 3A4 [23]): metabolite_detected
SMILES: O=C(Cn1cncn1)c1ccc(Cl)cc1Cl

Drug metabolism (Cytochrome P450 3A4 [14]): metabolite_detected | Drug metabolism (Cytochrome P450 3A4 [24]): metabolite_detected | Drug metabolism (Cytochrome P450 3A4 [25]): metabolite_detected
SMILES: CCC(C)n1ncn(-c2ccc(N3CCN(c4ccc(OCC(O)C=O)cc4)CC3)cc2)c1=O (centres undefined)

Drug metabolism (Cytochrome P450 3A4 [14]): metabolite_detected | Drug metabolism (Cytochrome P450 3A4 [24]): metabolite_detected | Drug metabolism (Cytochrome P450 3A4 [25]): metabolite_detected
SMILES: CCC(C)n1ncn(-c2ccc(N3CCN(c4ccc(OCC(=O)CO)cc4)CC3)cc2)c1=O (centres undefined)

Drug metabolism (Cytochrome P450 3A4 [18]): metabolite_detected | Drug metabolism (Cytochrome P450 3A4 [20]): metabolite_detected | Drug metabolism (Cytochrome P450 3A4 [23]): metabolite_detected | Drug metabolism (Cytochrome P450 3A4 [25]): metabolite_not_detected
SMILES: CCC(C)n1ncn(-c2ccc(N3CCN(c4ccc(OCC(O)CO)cc4)CC3)cc2)c1=O (centres undefined)

Drug metabolism (Cytochrome P450 3A4 [1]): metabolite_detected | Drug metabolism (Cytochrome P450 3A4 [2]): metabolite_detected | Drug metabolism (Cytochrome P450 3A4 [3]): metabolite_detected
SMILES: CC[C@@H](C)n1ncn(-c2ccc(N3CCN(c4ccc(OC[C@@H]5CO[C@@](Cn6cncn6)(c6ccc(Cl)cc6Cl)O5)cc4)CC3)cc2)c1=O

Source: ChEMBL document CHEMBL3525957, “Stereospecific metabolism of itraconazole by CYP3A4: dioxolane ring scission of azole antifungals” (Drug Metab Dispos, 2012)
